Molecules are shown by their SMILES. Activity calls are given as the source filed them. No cut-off for these calls is given here.

The source of these data is ChEMBL document CHEMBL3526032, “Ablation of both organic cation transporter (OCT)1 and OCT2 alters metformin pharmacokinetics but has no effect on tissue drug exposure and pharmacodynamics” (Drug Metab Dispos, 2012).

One series has as its system OCT2 over OCT1. The series is described as follows: Selectivity for OCT2 (unknown origin) over OCT1 (unknown origin). Type of series: ADME. As to conditions: human.
The subject of series [1] is Mus musculus. Kind of series: Antidiabetic activity in wild type FVB mouse assessed as reduction in blood glucose level at 10 mg/kg, po by oral glucose tolerance test. Type of series: functional, organism-based. Also noted: dose 10 mg/kg. The essentials:
(§1)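 Male FVB mice, wild type or Oct1/2-knockout, fasted 16 h. Day 1: oral vehicle (1% hydroxyethyl cellulose/0.25% polysorbate-80/0.05% antifoam) given at -30 min. Day 8: oral metformin 10-300 mg/kg instead. At 0 min, oral glucose 2.5 g/kg.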

Series [2] concerns Mus musculus. The series is described as follows: Antidiabetic activity in Oct1/Oct2-knockout FVB mouse assessed as reduction in blood glucose level at 10 mg/kg, po by oral glucose tolerance test. Type of series: functional, organism-based. Also noted: dose 10 mg/kg. The essentials:
as §1

For series [3], the system named is Mus musculus. The series is described as follows: Antidiabetic activity in wild type FVB mouse assessed as reduction in blood glucose level at 300 mg/kg, po by oral glucose tolerance test relative to control. Type of series: functional, organism-based. Also noted: dose 300 mg/kg. The essentials: as §1
The subject of series [4] is Mus musculus. Kind of series: Antidiabetic activity in Oct1/Oct2-knockout FVB mouse assessed as reduction in blood glucose level at 300 mg/kg, po by oral glucose tolerance test relative to control. Type of series: functional, organism-based. Also noted: dose 300 mg/kg. In a few lines: as §1
The test system of series [5] is Mus musculus. Kind of series: Antidiabetic activity in po dosed wild type FVB mouse assessed as reduction in blood glucose level by oral glucose tolerance test relative to control. Type of series: functional. In a few lines:
as §1

In series [6] the test system is Mus musculus. Kind of series: Antidiabetic activity in po dosed Oct1/Oct2-knockout FVB mouse assessed as reduction in blood glucose level by oral glucose tolerance test relative to control. Type of series: functional. In a few lines: as §1
Series [7] has as its system Mus musculus. The series is described as follows: Antidiabetic activity in wild type FVB mouse assessed as blood glucose AUC level at 300 mg/kg, po by oral glucose tolerance test relative to control. Type of series: functional. In a few lines:
as §1

The test system of series [8] is Mus musculus. Kind of series: Antidiabetic activity in Oct1/Oct2-knockout FVB mouse assessed as blood glucose AUC level at 300 mg/kg, po by oral glucose tolerance test relative to control. Type of series: functional. The essentials: as §1
In series [9] the test system is Mus musculus. The series is described as follows: Antidiabetic activity in wild type FVB mouse assessed as half-maximal efficacious AUC at 300 mg/kg, po by oral glucose tolerance test relative to control. Also noted: dose 300 mg/kg. Type of series: functional, organism-based.
Series [10] deals with Mus musculus. The series is described as follows: Antidiabetic activity in Oct1/Oct2-knockout FVB mouse assessed as half-maximal efficacious AUC at 300 mg/kg, po by oral glucose tolerance test relative to control. Type of series: functional, organism-based. Further details: dose 300 mg/kg.
Series [11] relates to Mus musculus. Kind of series: Antidiabetic activity in wild type FVB mouse assessed as plasma insulin level at 300 mg/kg, po by oral glucose tolerance test. Also noted: dose 300 mg/kg. Type of series: functional, organism-based. In a few lines:
(§2)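 Plasma insulin measured by immunoassay at 0, 30, 60, 90 and 120 min during an oral glucose tolerance test (2.5 g/kg) in 16-h fasted male FVB wild-type or Oct1/2-knockout mice. Oral vehicle or metformin (10-300 mg/kg) given 30 min before glucose.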

In series [12] the test system is Mus musculus. The series is described as follows: Antidiabetic activity in Oct1/Oct2-knockout FVB mouse assessed as plasma insulin level at 300 mg/kg, po by oral glucose tolerance test. Also noted: dose 300 mg/kg. Type of series: functional, organism-based. In a few lines:
as §2

Series [13] can be described thus: Initial plasma concentration in wild type FVB mouse at 10 mg/kg, iv.
Series [14] can be described thus: Clearance in wild type FVB mouse at 10 mg/kg, iv. As to conditions: in vivo.
A short description of series [15]: Volume of distribution at steady state in wild type FVB mouse at 10 mg/kg, iv. As to conditions: in vivo.
The nature of series [16]: Drug excretion in wild type FVB mouse urine at 10 mg/kg, iv after 2 hrs.
Series [17] in a line: Drug recovery in wild type FVB mouse urine assessed as corrected compound recovery by measuring nominal to observerd glomerular filtration rate ratio at 10 mg/kg, iv.
The nature of series [18]: Initial plasma concentration in Oct1/Oct2-knockout FVB mouse at 10 mg/kg, iv.
The nature of series [19]: Clearance in Oct1/Oct2-knockout FVB mouse at 10 mg/kg, iv. As to conditions: in vivo.
Series [20] is described as follows: Volume of distribution at steady state in Oct1/Oct2-knockout FVB mouse at 10 mg/kg, iv. As to conditions: in vivo.
A short description of series [21]: Drug excretion in Oct1/Oct2-knockout FVB mouse urine at 10 mg/kg, iv after 2 hrs.
Series [22] can be described thus: Drug recovery in Oct1/Oct2-knockout FVB mouse urine assessed as corrected compound recovery by measuring nominal to observerd glomerular filtration rate ratio at 10 mg/kg, iv.
Series [23] is described as follows: in vivo. The note with it: FVB, mouse, plasma, iv, 10 mg/kg.
A short description of series [24]: in vivo. The note with it: FVB, mouse, plasma, iv, 10 mg/kg. This is another data set of the same source.
The nature of series [25]: in vivo. The note with it: FVB, mouse, iv, 10 mg/kg.
Series [26] in a line: in vivo. As to conditions: FVB, mouse, plasma, iv, 10 mg/kg. This is another data set of the same source.
Series [27] can be described thus: in vivo. The note with it: FVB, mouse, plasma, iv, 10 mg/kg. This is another data set of the same source.
A short description of series [28]: in vivo. As to conditions: FVB, mouse, iv, 10 mg/kg. This is another data set of the same source.

On to `NC12CC3CC(CC(C3)C1)C2` [AMANTADINE], for which, in the series on OCT2 over OCT1, the selectivity ratio stood at 20.

Consider `CC(N)Cc1ccccc1` (stereo not given) [AMPHETAMINE], for which the selectivity ratio in the series on OCT2 over OCT1 is 20.

For the compound `CN(C)C(=N)NC(=N)N.Cl` [METFORMIN HYDROCHLORIDE], the outcome in the series with Mus musculus [1] and with Mus musculus [2] was inactive. For the same compound, the result with Mus musculus [3], in the series on Mus musculus [4], with Mus musculus [11] and in the series on Mus musculus [12] was Active. For the same compound, the results for the ED50 in the series with Mus musculus [5] and in the series on Mus musculus [6] were 110 mg/kg and 151 mg/kg, respectively. Further, the Activity in the series with Mus musculus [7] is on record as 39%; in the series on Mus musculus [8], 42%. In addition, the AUC in the series with Mus musculus [9] came out at 26000 ng·h/mL; with Mus musculus [10], 70000 ng·h/mL.

`CC[N+](CC)(CC)CC` [TETRYLAMMONIUM]: the C0 in series [13] came to 22700 ng/mL; in series [18], 67400 ng/mL. Moreover, the values for the clearance in [14] and in series [19] were 58.7 mL/min/kg and 16.9 mL/min/kg, respectively. The distribution volume (Vd) stood at 1.52 L/kg in series [15] and 0.318 L/kg in series [20]. For the same compound, the results for the dose excreted at 2 h in [16] and in [21] were 35% and 30%, respectively. The dose excreted in series [17] was found to be 95%; in series [22] it was 62%. The AUC(0-t) in the series “in vivo [23]” is 2410 ng·h/mL; in the series “in vivo [26]” it was 9100 ng·h/mL. Also, the AUC(0-inf) in “in vivo [24]” is 2840 ng·h/mL; in the series “in vivo [27]” it was 9840 ng·h/mL. In addition, the half-life in “in vivo [25]” was 18.6 min; in “in vivo [28]”, 12 min.
